Compound activity (PubChem BioAssay)
Rows were chosen to be rich in hits. Some 7.4% of all compounds tested hit in one or more screens of this group.
S1P3 agonist: human S1P3 receptor agonists, primary screen, cell-based, primary and confirmation, NFAT-BLA reporter; Sphingosine 1-phosphate receptor 3 (Homo sapiens), Q99500; S1P3 NFAT-BLA reporter cells, agonism, FRET ratio; relative to 1 µM S1P, basal subtracted; activation, % at 4.5 µM; 60,000 tested, 0.1% active; AID 373, 2006;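 active = activation above the screen-wide mean plus 3 SD, cut at about 4.5% in these data, passing the limit was not always enough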
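material = human S1P3 NFAT-BLA reporter CHO cells | schedule = 4 h compound at 37 °C, 2 h substrate at RT | measured by = fluorescent BLA substrate, ex 405 nm, em 460/535 nm ratio | controls = 1 µM S1P reference | replication = primary once, confirmation triplicate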
S1P1 ag pot: S1P1 agonists and agonism potentiators, primary screen, cell-based, primary and confirmation screens, CRE-bla reporter | Sphingosine 1-phosphate receptor 1 (Homo sapiens), P21453 | S1P1 CRE-bla cells, forskolin, beta-lactamase FRET, potentiator mode; S1P1 agonist co-added at EC20, 2 nM; 100% = saturating reference agonist, 0% = basal | activation, % at 9.5 µM | 56,000 tested, 0.57% active;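 active = activation above a cutoff set at the mean activation of all tested compounds plus 3 SD, cut at about 54% in these data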;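 note: forskolin at 4 µM as EC80 and the EC20 agonist is SEW2871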
M1 antag: antagonists of rat M1 muscarinic receptor; Muscarinic acetylcholine receptor M1 (Rattus norvegicus), P08482; CHO-M1 cells, Fluo-4 calcium, ACh EC80 antagonist mode; active compounds read low; B-score at 10 µM; 64,000 tested, 3.4% active;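 active = calcium fluorescence response, raw or row-and-column corrected B-score, differing from the plate sample mean either way at a set confidence level, mostly lower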
Target sequence (P08482 whole entry, looked up): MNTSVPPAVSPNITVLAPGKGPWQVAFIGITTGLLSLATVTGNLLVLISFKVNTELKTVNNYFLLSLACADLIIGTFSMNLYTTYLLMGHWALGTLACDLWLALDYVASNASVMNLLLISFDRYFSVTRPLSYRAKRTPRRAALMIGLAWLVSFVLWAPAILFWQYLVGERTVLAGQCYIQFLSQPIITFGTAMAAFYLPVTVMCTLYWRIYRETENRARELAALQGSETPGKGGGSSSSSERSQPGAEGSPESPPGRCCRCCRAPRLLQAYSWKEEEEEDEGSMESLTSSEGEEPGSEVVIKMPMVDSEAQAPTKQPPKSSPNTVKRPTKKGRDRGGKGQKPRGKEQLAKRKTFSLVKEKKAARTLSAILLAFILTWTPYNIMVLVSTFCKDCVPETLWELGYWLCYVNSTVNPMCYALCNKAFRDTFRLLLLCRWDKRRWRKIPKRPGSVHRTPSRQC
JNK3 blocker: JNK3 kinase activity inhibitors, primary screen, biochemical, human, purified enzyme | Mitogen-activated protein kinase 10 (Homo sapiens), P53779 | HTS | inhibition, % at 8 µM | 60,000 tested, 0.61% active | AID 746, 2007; in the data active = inhibition above about 17%
Jurkat viability: cytotoxicity toward Jurkat T cells, primary screen, cytotoxicity control, cell-based, Jurkat E6.1, 60K MLSMR library; AID 463, 2006; 56,000 tested, 1.2% active; Jurkat E6.1 viability, ATP luminescence, 48 h; inhibition, % at 4 µM;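 active = inhibition above the mean inhibition of all tested compounds plus 3 SD, cut at about 28% in these data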
M1 ag: M1 muscarinic receptor agonists, primary screen, CHO-M1 cells, Fluo-4 calcium, agonist mode | Fluo-4 calcium fluorescence; active compounds read high | Muscarinic acetylcholine receptor M1 | 64,000 tested, 3% active | B-score at 10 µM;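 active = fluorescence rise, raw or as B-score row- and column-corrected plate score, outside the 99.7% band of its plate's samples, either direction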
M1 antag confirm: rat M1 muscarinic receptor antagonists, confirmation, CHO cells, Fluo-4 calcium, duplicate | shares compounds with M1 antag | ACh EC80 antagonism; active compounds read low | calcium response (max-min fluorescence) at 10 µM | 1,700 tested, 43% active;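 active = calcium response below the same-plate mean of wells given acetylcholine alone at its 80%-effect dose, minus 3 SD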
mGluR4 antag: human mGluR4 response to M1 antagonist hits, M1 allosteric modulator project, cell-based, antagonist mode, secondary assay 1; shares compounds with M1 antag; CHO-mGluR4 calcium flux, Fluo-4 fluorescence, glutamate EC80; active compounds read low; fluorescence response (max-min) at 10 µM; 1,700 tested, 0.9% active; AID 678, 2007;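 active = fluorescence response below the plate's average for near-maximal glutamate wells, less 3 SD of those wells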;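 note: raw unnormalized fluorescence span taken in the window right after glutamate addition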
Each line names hits and unclear results; the compound was inactive in the other large screens (follow-up assays come after a bar, where shown).

Cc1nn2c(c1-c1ccccc1)NC1=C(C(=O)CCC1)C2c1cccnc1 (stereo not drawn)	none
Cc1ccc2cc(C#N)c(N3CCCC3)nc2c1C	none
CCOc1ccc(-c2nnc3ccc(SCc4ccc(C(=O)OC)o4)nn23)cc1	M1 antag -3.99 | M1 antag confirm 520 | mGluR4 antag inactive
CCN1CCCC1CNCc1ccc(Cl)cc1Cl (stereo not drawn)	M1 antag -3.1 | M1 antag confirm 529 | mGluR4 antag inactive
COc1ccccc1N1CCN(CCc2n[nH]c(=S)n2-c2ccccc2)CC1	none
CCOC(=O)N1CCN(C(=O)C(C)(C)Oc2ccc(Cl)cc2)CC1	M1 antag -2.61 | M1 antag confirm inactive | mGluR4 antag inactive
Cc1ccc(N2C(=O)[C@@H]3[C@H](C2=O)C2CCCN2[C@@H]3C(=O)c2ccccc2)cc1 (stereo partly drawn)	none (no result: Jurkat viability)
COCCNC(=O)CN(C(=O)Cn1nnc2ccccc21)c1ccccc1	none
Cc1c(C(=O)NCc2ccccc2)oc2ccc(S(=O)(=O)N3CCC4(CC3)OCCO4)cc12	none (no result: S1P3 agonist, S1P1 ag pot, JNK3 blocker, Jurkat viability)
O=C(Cc1coc2ccc3ccccc3c12)N1CCN(c2ncccn2)CC1	M1 antag -3.32 | M1 antag confirm inactive | mGluR4 antag inactive
CN(C(=O)CSc1nc2ccccc2n1CCc1ccccc1)C1CCS(=O)(=O)C1 (stereo not drawn)	M1 antag -10 | M1 antag confirm inactive | mGluR4 antag inactive
Cc1c(NC(=O)CSc2nnc3sc4ccccc4n23)c(=O)n(-c2ccccc2)n1C	none
COc1ccc(Cc2nc(-c3ccc(-n4cccc4)cc3)no2)cc1	none
CCOc1ccc(S(=O)(=O)NC(C)(C)C)cc1-c1nc2c(C(C)(C)C)nn(C)c2c(=O)[nH]1	none (no result: Jurkat viability)
O=C(CSc1ccc2c(c1)OCCO2)Nc1ccc(Cl)cn1	M1 antag -3.2 | M1 antag confirm inactive | mGluR4 antag inactive
O=S1(=O)CC=C(CSc2nc3ccccc3[nH]2)C1	M1 antag -2.3 | M1 antag confirm inactive | mGluR4 antag inactive
COc1ccc(Cc2nc3ccc(S(N)(=O)=O)cc3[nH]2)cc1OC	M1 antag -2.93 | M1 antag confirm inactive | mGluR4 antag inactive
Cc1nccn1CCc1n[nH]c(=S)n1Cc1ccccc1	M1 antag -9.47 | M1 antag confirm 314 | mGluR4 antag inactive
COc1ccc(CNC(=O)CN(CC2CCCO2)C(=O)CNS(=O)(=O)c2ccccc2)cc1 (stereo not drawn)	M1 antag -2.4 | M1 antag confirm inactive | mGluR4 antag inactive
CN1CCN(C2=C(Cl)C(=O)N(c3cccc(Cl)c3)C2=O)CC1	none
Brc1ccc(-c2cnc3n2CCCC3)cc1	M1 antag -3 (no result: Jurkat viability) | M1 antag confirm 288 | mGluR4 antag inactive
O=C(O)c1cccc(Cn2cc(Br)cn2)c1	none
COc1ccc(OC)c(NC2=NC3(CCCC3)N=C(N)N2)c1	none
CCn1c(=O)cc(SCC(=O)N2CCN(C3CCCCC3)CC2)c2ccccc21	M1 antag -5.1 (no result: S1P3 agonist, S1P1 ag pot, JNK3 blocker, Jurkat viability) | M1 antag confirm 256 | mGluR4 antag inactive
COC(=O)c1ccc(Oc2nc(C)cc(Oc3ccccc3)n2)cc1	none
CCN(CC)C(=O)Cn1cnc2ccccc2c1=O	none (no result: S1P1 ag pot)
CCN(CC)CCNC(=O)c1cc2c(-c3ccc(Cl)cc3)nn(C)c2s1	M1 antag -2.88 | M1 antag confirm inactive | mGluR4 antag inactive
COC(=O)c1sc2ccccc2c1NC(=O)c1cccs1	M1 antag -1.4 | M1 antag confirm 642 | mGluR4 antag inactive
COc1cccc(C2CC(c3ccccc3Cl)n3ncnc3N2)c1 (stereo not drawn)	none
CN1C(=S)SC(/[N+]([O-])=C\c2cccs2)C1(C)C (stereo not drawn)	M1 antag -8.04 | M1 antag confirm inactive | mGluR4 antag inactive
CCOC(=O)Cc1csc(NC(=O)c2cccs2)n1	none (no result: S1P1 ag pot)
CCSc1nnc([C@H](C)NC(=O)OC(C)(C)C)o1	none
CCCc1cc(C(N)=O)c(NC(=O)c2cc(C)on2)s1	none
Cc1ccc2nc(NC3=NCN(Cc4ccco4)CN3)nc(C)c2c1	M1 antag -2.9 | M1 antag confirm inactive | mGluR4 antag inactive
O=S(=O)(NCc1ccc2c(c1)OCO2)c1cccc(S(=O)(=O)N2CCOCC2)c1	none
CCCNC(=O)C1=C(C)C(=O)OC12CCC(C)CC2 (stereo not drawn)	M1 antag -2.25 | M1 antag confirm inactive | mGluR4 antag inactive
Cn1c(Cc2ccccc2)nnc1SCC(=O)c1ccc(Br)s1	M1 antag -1.69 | M1 antag confirm 461 | mGluR4 antag inactive
Cc1cc2oc(C(=O)N(Cc3ccco3)C3CCS(=O)(=O)C3)cc(=O)c2cc1Cl (stereo not drawn)	none
CCN1CCN(Cc2ccc(NC(=O)CC3Oc4ccc(C)cc4NC3=O)cc2)CC1 (stereo not drawn)	M1 antag -3.9 | M1 antag confirm 335 | mGluR4 antag inactive
Cn1c(=O)c2c(nc(CN3CCCCC3)n2CCCc2ccccc2)n(C)c1=O	none (no result: S1P3 agonist, S1P1 ag pot, JNK3 blocker, Jurkat viability)
COCCn1c(SCC(=O)N2CCCc3ccccc32)nc2ccccc2c1=O	M1 antag -1.91 | M1 antag confirm inactive | mGluR4 antag inactive
COc1cc2c(C)nc(C)c(C#N)c2cc1OC	none
Cc1ccc(NC(=O)NC(=O)CN2C(=O)NC3(CCCCCCC3)C2=O)c(C)c1	M1 antag -2.2 | M1 antag confirm inactive | mGluR4 antag inactive
O=C(Cc1ccc(Cl)cc1)Nc1ccccc1CO	M1 antag -2.54 (no result: S1P3 agonist, S1P1 ag pot, JNK3 blocker, Jurkat viability) | M1 antag confirm inactive | mGluR4 antag inactive
CN(C)CCNC(=O)c1ccc(CS(=O)(=O)c2ccc(Br)cc2)o1	none
Cn1c(N2CCN(c3ccccn3)CC2)nc2c1c(=O)n(Cc1ccc(Cl)cc1)c(=O)n2C	M1 antag -2.17 (no result: Jurkat viability) | M1 antag confirm inactive | mGluR4 antag inactive
